# Screening data (PubChem BioAssay)
# MIN6 prolif: MIN6 beta-cell proliferation induction; proliferation, % at 10 µM; AID 2380; actives 0.29% (n = 330,000); MIN6 cells proliferation, ATPlite luminescence, 48 h; cells starved in 0.2% serum; 100% = growth in 10% serum;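 active means compounds whose signal lies at least 3.5 SD above the mean of all wells on their plate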
# Myeloid diff MLP: myeloid differentiation induction; ER-HoxA9 myeloid progenitors, lysozyme-GFP differentiation, flow cytometry; calls only at 10 µM; actives 1% (n = 360,000); AID 624256;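 active means normalized GFP-positive differentiation at or above the plate's own cutoff, the solvent-only control mean plus 3 SD; inconclusive means no clear call, values can overlap the other calls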;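 further: cells exposed to compound for four days before flow analysis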
# SENP1 FRET inh: blocks the human SENP1 SUMO protease catalytic domain | recombinant SENP1 catalytic domain, CyPet-SUMO1-YPet FRET cleavage | inhibition, % at 10 µM | actives 0.21% (n = 360,000) | AID 624204;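 active means inhibition at least 30% at 10 µM, raw YFP signal under a set limit, fluorescence ratio 0.5 to 1.5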
#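 Test system: hSENP1 catalytic domain, recombinant; Amount: 20 pM final SENP1 enzyme; Medium: Tris pH 8 buffer plus EDTA, NaCl, BME, BSA, NP40, catalase; Schedule: 50 min enzyme reaction, room temperature, light-protected; Technique: FRET fluorescence in CFP and YFP emission channels; Controls: no-enzyme wells low, DMSO-plus-enzyme wells high control.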
# MT1-MMP act inh: inhibitors of human MT1-MMP activation; P50281; HT1080 RFP-PRO-GFP cells, GFP/RFP ratio fluorescence, overnight; percent of plate control window, DMSO zero; GFP/RFP ratio change, % at 20 µM; actives 0.061% (n = 360,000);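 active means GFP/RFP ratio change of at least 30% with cell ATP level not reduced by more than half and red fluorescence within 50% of control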
#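 Assay system: HT1080 RFP-PRO-GFP cells | Dosing: 20 µM single dose, 1% DMSO | Incubation: Cells overnight before dosing, compound overnight, 37 °C, 5% CO2 | Evaluation: GFP/RFP fluorescence ratio | Control set: DMSO-only wells and HT1080 RFP-L50D-GFP cell wells as references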
# CendR NRP1 mod: NRP-1/CendR interaction modulation | FAM-RPARPAR peptide binding to NRP-1, fluorescence polarization | inhibition, % at 25 µM | actives 0.85% (n = 360,000) | AID 602438;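 active means inhibition or corrected inhibition above about 18%, plus a signal ratio from 0.5 to 1.5, limit read from the data, passing the limit was not always enough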
# DAGLB inhibitor: diacylglycerol lipase beta (human) inhibition; AID 504411; inhibition, % at 5.17 µM; HEK293T DAGLB membrane lysate, EnzChek fluorogenic substrate; actives 0.059% (n = 340,000); Q8NCG7; in the data active means inhibition above about 34%
# Target sequence (Q8NCG7 whole entry, looked up): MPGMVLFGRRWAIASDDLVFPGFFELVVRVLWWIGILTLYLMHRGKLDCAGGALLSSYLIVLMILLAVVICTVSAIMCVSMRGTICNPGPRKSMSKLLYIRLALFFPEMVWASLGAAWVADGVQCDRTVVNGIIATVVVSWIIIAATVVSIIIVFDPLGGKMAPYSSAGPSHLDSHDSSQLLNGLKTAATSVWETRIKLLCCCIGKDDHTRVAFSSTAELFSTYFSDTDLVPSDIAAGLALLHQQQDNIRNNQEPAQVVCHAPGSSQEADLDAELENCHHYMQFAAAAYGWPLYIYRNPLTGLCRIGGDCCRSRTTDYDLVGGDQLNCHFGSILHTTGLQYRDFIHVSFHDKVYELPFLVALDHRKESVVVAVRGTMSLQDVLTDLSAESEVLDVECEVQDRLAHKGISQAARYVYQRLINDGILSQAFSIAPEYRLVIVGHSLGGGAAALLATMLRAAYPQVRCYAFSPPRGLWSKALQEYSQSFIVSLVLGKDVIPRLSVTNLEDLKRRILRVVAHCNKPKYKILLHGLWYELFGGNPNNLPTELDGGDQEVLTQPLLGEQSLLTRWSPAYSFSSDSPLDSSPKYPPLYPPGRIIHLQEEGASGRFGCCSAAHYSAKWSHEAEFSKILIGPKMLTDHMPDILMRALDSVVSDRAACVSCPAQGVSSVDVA
# A number is an active result; – = inactive; ? = inconclusive; · = no result given; + = active, no number; ! = not active in a repeat. Most compounds without a hit are left out; they make up all but 2.4% or so of the library.
SMILES,MIN6 prolif,Myeloid diff MLP,SENP1 FRET inh,MT1-MMP act inh,CendR NRP1 mod,DAGLB inhibitor
Cc1ncc(C(=O)O)n1C(C)c1ccccc1 (stereo unspecified),·,–,–,–,–,–
CCOc1ccc2nc(N=Nc3c(O)[nH]c(=O)[nH]c3=O)sc2c1,–,–,–,–,–,–
CCCCn1c(=O)c(C(=O)Nc2ccccc2C)c(O)c2ccccc21,–,–,–,–,–,–
Nc1c(C(=O)NCc2ccco2)c2nc3ccccc3nc2n1Cc1ccc(F)cc1,–,+,–,–,–,–
COC(=O)C1=C(c2cccc(C#N)c2)C[C@@H]2CC[C@H]1N2C(=O)N1CCC(O)CC1,–,–,–,–,25,–
Oc1ccc2c3c1O[C@H]1[C@@H](O)CC[C@@]4(O)[C@@H](C2)N(CC2CCC2)CC[C@]314,–,–,33!,–,–,–
CC(C)Oc1ccc(CC2(CCc3ccncc3)C(=O)NC(=O)NC2=O)cc1,–,–,–,–,–,–
CC1NC(=O)NC(=O)C1Br (stereo unspecified),·,–,–,–,36,–
COC(=O)C1=C(c2ccc(Cl)c(C(F)(F)F)c2)C[C@@H]2CC[C@H]1N2C(=O)NCCNC(C)=O,–,–,–,–,24,–
COc1cc2c(cc1OC)C1C(=O)c3ccc4c(c3OC1CO2)CC(C(C)C)O4 (stereo unspecified),·,–,–,–,–,–
C[C@@H]1CCC2[C@@H](C)C(=O)O[C@@H]3OC4(C)CCC1[C@@]23OO4 (stereo partly specified),–,·,·,·,·,·
CNCC[C@@H](Oc1ccc(C(F)(F)F)cc1)c1ccccc1,–,–,–,–,–,–
O=P(OCC(F)(F)C(F)F)(N1CCOCC1)N1CCOCC1,–,–,–,–,–,–
COC(=O)C1=C(c2cccc(OCc3ccccc3)c2)C[C@@H]2CC[C@H]1N2C(=O)NCc1ccc(N(C)C)cc1,–,+,–,–,–,–
Nc1c(C(=O)NCc2ccco2)c2nc3ccccc3nc2n1Cc1ccccc1,–,–,–,–,–,–
CN1C(=O)C(=Cc2ccc(N3CCCCC3)o2)C(=O)N(C)C1=S,–,–,88,–,–,–
CN1CC2=CC(O)CC3Oc4c(O)ccc(c4[C@]23C)C1 (stereo partly specified),–,–,–,–,–,–
CC1=C[C@@H]2c3cccc4[nH]cc(c34)C[C@H]2N(C)C1,–,+,–,–,44,–
Cc1ccc(C2(O)CCN3CCCCC32)cc1 (stereo unspecified),–,–,–,–,29,–
Cc1cccc(OCCn2cccc2/C=C2/C(=O)NC(=O)N(Cc3ccco3)C2=O)c1,–,–,–,–,–,·
COC(=O)C1=C(c2ccc(F)cc2F)C[C@@H]2CC[C@H]1N2C(=O)NCCNC(C)=O,–,–,–,–,–,–
COc1ccc(-c2ccc3c(c2)CNCc2cnnn2-3)cc1,·,–,–,–,–,·
O=c1c2ccccc2nc(-c2ccc(Cl)cc2Cl)n1-c1nccs1,–,–,–,–,–,–
CC(=O)OC1CC[C@]2(C#N)[C@H]3CC[C@]4(C)[C@H](C5C=CC(=O)O5)CCC4(O)C3CCC2(O)C1 (stereo partly specified),–,–,–,–,22,–
C[C@@H]1CC[C@H]2[C@@H](C)C(=O)O[C@@H]3O[C@@]4(C)CC[C@@H]1[C@]32OO4,–,+,–,–,–,–
SMILES,MIN6 prolif,Myeloid diff MLP,SENP1 FRET inh,MT1-MMP act inh,CendR NRP1 mod,DAGLB inhibitor
Cc1ccc2nsnc2c1-n1c(C)nc2ccccc2c1=O,–,+,–,–,–,–
O=c1c2ccccc2nc(-c2ccco2)n1-c1ccccn1,–,–,–,–,32,–
C=CCn1c(=O)c(C=Nc2cccc([N+](=O)[O-])c2)c(O)n(CCCC)c1=O,–,+,–,–,–,–
N#CC(=C(O)c1ccc(S(=O)(=O)N(CCCl)CCCl)cc1)c1nc2ccccc2[nH]1,·,–,–,–,–,–
O=C(Oc1ccc([N+](=O)[O-])cc1)N1CCC(N2CCCCC2)CC1,–,–,–,–,–,–
CN1C[C@H](CO)C=C2c3cccc4[nH]cc(c34)C[C@H]21,–,–,–,–,46,–
COC(=O)C1=C(c2ccc(F)cc2OCc2ccccc2)C[C@@H]2CC[C@H]1N2C(=O)NC(C)C,–,–,–,–,–,–
CC(=O)N1N=C(c2cccnc2)OC1c1ccccc1Cl (stereo unspecified),–,–,–,–,–,–
CC(=O)OC1CC(OC2C(O)CC(OC3C(O)CC(OC4CCC5(C)C(CCC6C5CCC5(C)C(C7=CC(=O)OC7)CCC65O)C4)OC3C)OC2C)OC(C)C1OC1OC(CO)C(O)C(O)C1O (stereo unspecified),·,·,–,–,–,–
COC(=O)C1=C(c2ccc(C(C)=O)cc2)C[C@@H]2CC[C@H]1N2C(=O)NCc1ccc2c(c1)OCO2,–,–,–,–,21,–
C[C@]12CC[C@H](O)CC1=CC(=O)C1C2CC[C@]2(C)C(=O)[C@H](O)CC12 (stereo partly specified),–,–,–,–,19,–
CCN(CC)Cc1c[nH]c2ccccc12,–,–,–,–,–,–
O=C1NC(=O)N(Cc2ccco2)C(=O)/C1=C\c1cccn1CCOc1ccc(Cl)cc1,–,+,–,–,–,–
CC[n+]1c(-c2ccccc2)c2cc(N)ccc2c2ccc(N)cc21,·,+,–,–,47,–
CC(C)C(O)(C(=O)OCC1=CCN2CCC(O)C12)C(C)O (stereo unspecified),·,–,–,–,–,·
O=C(Nc1cccc(Br)c1)c1c(O)c2c(n(Cc3ccccc3)c1=O)CCCC2,–,+,–,–,–,·
CCOc1ccc2c(c1)c(C(C)=O)c(C)n2Cc1ccco1,–,–,–,–,–,–
COC(=O)C1=C(c2cc3ccccc3s2)C[C@@H]2CC[C@H]1N2C(=O)N1CCCC1,–,–,–,–,–,–
O=C1NC(=O)N(c2ccc(Cl)cc2)C(=O)/C1=C/c1coc2ccc(O)cc2c1=O,–,+,–,–,–,–
